In this assay the test system is MCF7 TRAIL potentiation, ATPlite luminescence, 24 h. Nature of the assay: sensitizers of TRAIL-resistant MCF7 to apoptosis – cell-based, ATPlite luminescence, 24 h, confirmation (AID 1748). The note with it: stronger effect = higher value. In outline: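 Material: TRAIL-resistant MCF7 cells / Signal: ATPlite luminescence / Reagent: TRAIL / Dosing: compound at 1.25 to 5 µM final concentration / Timing: 24 h settling, 4 h compound pretreatment, 24 h TRAIL exposure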

Setting [1] is: compound alone 1.25 uM, at 1.25 µM.
[2] abbreviates: compound alone 2.5 uM, at 2.5 µM.
Where [3] appears, read: compound alone, no TRAIL, at 5 µM.
The mark [4] stands for this setting: compound plus TRAIL 1.25 uM, at 1.25 µM.
[5] abbreviates: compound plus TRAIL 2.5 uM, at 2.5 µM.

The source made the active and inactive calls.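 The calls were made as follows: active = Cell killing by compound with TRAIL above both separate effects added together, at all three tested doses; inactive = the rest.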

As for `CCSc1nc(-c2ccccc2)nc(C(Cl)Cl)n1`, the cytotoxicity with TRAIL was 72% (at 5 µM), 44% under setting [4] and 52% under setting [5]. In addition, the cytotoxicity runs as follows: under setting [1], 0%; under setting [2], 0%; under setting [3], 28%.
For `CSc1nc(-c2ccc(C)cc2)nc(C(Cl)Cl)n1`, the cytotoxicity with TRAIL is 57% (inactive) (at 5 µM), 37% under setting [4] and 48% under setting [5]. Besides, the cytotoxicity under setting [1] worked out at 0%, the cytotoxicity under setting [2] stood at 8% and the cytotoxicity under setting [3] stood at 26%.
Turning to `CSc1nc(-c2ccccc2)nc(C(Cl)Cl)n1`, the cytotoxicity with TRAIL is 82% (inactive) (at 5 µM), 55% under setting [4] and 74% under setting [5]. Moreover, the cytotoxicity reads like this: under setting [1], 0%; under setting [2], 36%; under setting [3], 55%.

These data come from PubChem BioAssay AID1748 (Sanford-Burnham Center for Chemical Genomics, 2009).
